According to ChEMBL document CHEMBL4396943, “The tetrahydroxanthone-dimer phomoxanthone A is a strong inducer of apoptosis in cisplatin-resistant solid cancer cells” (Bioorg Med Chem, 2019):
Calls of active or inactive are those of the source. The calls are words filed in the database; no cut-off is given here.

How the values were obtained:
[1] = tested on: J82; assay: Induction of apoptosis in human J82 cells assessed as depolarization of mitochondrial membrane potential at 20 uM incubated for 2 hrs by hoechst 33342 staining based fluorescence microscopy; format: functional, cell-based
In short: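 J82 cells treated 2 h with PXA, then labelled 20 min with TMRE plus Hoechst 33342. ΔΨm read by high-content fluorescence imaging. Untreated medium and 20 µM CCCP served as controls.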

[2] = tested on: J82; assay: Induction of apoptosis in cisplatin resistant human J82 cells assessed as depolarization of mitochondrial membrane potential at 20 uM incubated for 2 hrs by hoechst 33342 staining based fluorescence microscopy; format: functional, cell-based
In short: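 J82CisR cells exposed 2 h, then labelled with TMRE and Hoechst 33342 for 20 min. TMRE signal imaged on a high-content fluorescence imaging platform. Untreated medium control and 20 µM CCCP positive control.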

[3] = tested on: A2780; assay: Induction of apoptosis in human A2780 cells assessed as decrease in mitochondrial membrane potential at 20 uM incubated for 24 hrs by TMRE staining based flow cytometry; format: functional, cell-based
In short: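 Cells seeded overnight; medium switched to FBS-free just before treatment to avoid TMRE ester cleavage. Exposure 1 h, 2 h or 24 h, then TMRE staining for 20 min. Cells trypsinized, centrifuged at 4 °C and read by flow cytometry. Medium as negative control, 20 µM CCCP as positive control. […]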

[4] = tested on: A2780cisR; assay: Induction of apoptosis in human A2780cisR cells assessed as decrease in mitochondrial membrane potential at 20 uM incubated for 24 hrs by TMRE staining based flow cytometry; format: functional, cell-based
In short: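 Cells seeded overnight; complete medium swapped for FBS-free medium just before treatment to avoid TMRE ester cleavage. Exposure to PXA for 1 h, 2 h or 24 h. TMRE staining 20 min, cells collected by trypsinisation, ΔΨm read by flow cytometry. Medium served as negative control, 20 µM CCCP as positive control. Mean ± SEM reported.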

[5] = tested on: A2780; assay: Cell cycle arrest in human A2780 cells assessed as accumulation at G1 phase incubated for 24 hrs by propidium iodide staining based flow cytometry (reference value: 61.8%); format: functional
[6] = tested on: A2780cisR; assay: Cell cycle arrest in human A2780cisR cells assessed as accumulation at G1 phase incubated for 24 hrs by propidium iodide staining based flow cytometry (reference value: 68.7%); format: functional
[7] = tested on: J82; assay: Cell cycle arrest in human J82 cells assessed as accumulation at G1 phase incubated for 24 hrs by propidium iodide staining based flow cytometry (reference value: 69.6%); format: functional
[8] = tested on: J82; assay: Cell cycle arrest in cisplatin resistant human J82 cells assessed as accumulation at G1 phase incubated for 24 hrs by propidium iodide staining based flow cytometry (reference value: 78.1%); format: functional

Compound	Activity [1]	Activity [2]	Activity [3]	Activity [4]	Activity [5] [%]	Activity [6] [%]	Activity [7] [%]	Activity [8] [%]
N#CC(C#N)=NNc1cccc(Cl)c1	Active	Active	Active	Active				
CC(=O)O[C@H]1C(=O)[C@@]2(C)[C@H]([C@H](OC(=O)c3ccccc3)[C@]3(O)C[C@H](OC(=O)[C@H](O)[C@@H](NC(=O)c4ccccc4)c4ccccc4)C(C)=C1C3(C)C)[C@]1(OC(C)=O)CO[C@@H]1C[C@@H]2O [PACLITAXEL]					22.6	21.3	35.1	29.1
